# High-throughput results from PubChem.
# Shown are actives, neighbours in structure and some others; about 1.1% of the full set was active somewhere.
# Diaph act CS: diaphorase activation or chemical reduction counter-screen; 190,000 tested, 0.005% active; activation factor at 20 µM; AID 1229; Diaphorase/resazurin coupled assay, resorufin fluorescence, 16 min; active compounds read high; 1 = vehicle wells, 0 = NADH-free wells;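 active = diaphorase activity raised at least twofold by the compound at 20 µM; inactive = activation factor below 2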
#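 Material: Clostridium kluyveri diaphorase, purified enzyme; Quantity: enzyme 0.07 U/mL final; Medium: HEPES pH 7.4 buffer with MgCl2 and Tween 20; Dosing: single compound dose of 20 µM, 1% DMSO final; Schedule: 16 min reaction at room temperature; Measured by: red resorufin fluorescence at 544/590 nm excitation/emission.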
# G6PDH counter: inhibits Leuconostoc G6PDH, flagging false hits in G6PDH-based assays; inhibition, % at 5 µM; 200,000 tested, 0.12% active; Purified L. mesenteroides G6PDH, diaphorase/resazurin coupled fluorescence, 45 min; in the data active = inhibition above about 50%
# PMI act hi M6P: PMI (human) activation, high substrate; P34949; coupled PMI enzyme assay, resazurin fluorescence, 20 min; active compounds read high; 1 = untreated enzyme, 0 = substrate-free blank; activation factor at 20 µM; 190,000 tested, 0.34% active; AID 1216;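 active = activation factor of 2 or more at 20 µM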
# Target sequence (P34949 whole entry, looked up): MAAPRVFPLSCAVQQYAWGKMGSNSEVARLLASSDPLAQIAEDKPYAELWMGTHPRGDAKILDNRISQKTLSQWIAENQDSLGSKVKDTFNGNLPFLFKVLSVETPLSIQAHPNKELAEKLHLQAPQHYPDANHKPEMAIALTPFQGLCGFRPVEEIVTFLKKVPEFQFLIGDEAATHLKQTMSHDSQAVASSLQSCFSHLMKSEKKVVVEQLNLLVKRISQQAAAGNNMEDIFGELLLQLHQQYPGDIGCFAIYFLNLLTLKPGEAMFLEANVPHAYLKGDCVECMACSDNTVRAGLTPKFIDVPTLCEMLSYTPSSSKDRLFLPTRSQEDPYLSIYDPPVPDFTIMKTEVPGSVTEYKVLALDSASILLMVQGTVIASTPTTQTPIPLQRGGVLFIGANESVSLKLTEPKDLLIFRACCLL
#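 Material: human phosphomannose isomerase with PGI, G6PDH, diaphorase coupling enzymes / Reagent: Man-6-P substrate 1.0 mM / Dosing: single compound dose of 20 µM, 1% DMSO final / Incubation: enzyme reaction with compound 20 min at room temperature / Signal: resorufin fluorescence (Ex 544/Em 590 nm) from resazurin via diaphorase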
# PMI act: phosphomannose isomerase (human) activation. P34949. purified human PMI, coupled resazurin fluorescence, 20 min; active compounds read high; 1 = vehicle control, 0 substrate-free wells. activation factor at 20 µM. 190,000 tested, 0.005% active;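 active = activation factor of 2 or more at 20 µM, relative to plate controls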
# Diaph inh CS: inhibits diaphorase or chemically oxidizes, flagging diaphorase assay artifacts; diaphorase resazurin-to-resorufin fluorescence, NADH, 16 min; bacterial (C. kluyveri) enzyme, not human; inhibition, % at 20 µM; 190,000 tested, 0.69% active; AID 1217;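 active = primary screen inhibition at 20 µM above a set limit, cut at about 50% in these data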;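 note: plate controls were DMSO with full reaction for no effect and wells lacking NADH for full effect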
#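 Test system: bacterial diaphorase enzyme (C. kluyveri); Quantity: 0.14 U/mL diaphorase, enzyme working solution; Times: reaction incubation of 16 min at room temperature; Measured by: fluorescence of resorufin formed from resazurin, Ex 544/Em 590 nm; Benchmarks: positive control minus NADH, DMSO neutral control.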
# Active calls of the source: *.
SMILES,Diaph act CS,G6PDH counter,PMI act hi M6P,PMI act,Diaph inh CS
CSC1=NC(C(Cl)(Cl)Cl)N=C(c2ccc(C)cc2)N1 (stereo unspecified),0.9,-0.9,2.3*,1.9,9.1
C/C(=N\NC(=O)c1cccc([N+](=O)[O-])c1)c1ccncc1,1,1.8,1.1,1.2,0.0
CCC(C)Sc1cc(C)c(C#N)c2nc3ccccc3n12 (stereo unspecified),0.5,15.3,0.7,0.9,51.7*
CCC(C)n1c(=S)[nH]c2c(sc3ccc([N+](=O)[O-])cc32)c1=O (stereo unspecified),0.4,-7.9,1,1,62.4*
Cc1ccc(N/N=C(\C#N)C(N)=S)cc1C,1,0.2,2.1*,1.3,-0.9
N#Cc1sc2nc3c(c(-c4ccco4)c2c1N)CCCC3,0.5,8.1,0.9,1,51.7*
Cc1cccc(C(=O)NC(=S)Nc2ccccc2C(F)(F)F)c1,0.8,-9.6,0.9,0.8,16.4
CCOC(=O)C1CCN(S(=O)(=O)Cc2ccccc2)CC1,1.1,50.7*,1.1,1.1,-14.8
CCOc1ccc(C2CC(c3c(O)c4ccccc4oc3=O)=NN2c2ccccc2)cc1OC (stereo unspecified),0.8,4.4,2.6*,1.6,20.7
Cc1cc(C)n(-c2nnc(N3CCN(c4ccc(F)cc4)CC3)nn2)n1,0.5,2.5,0.4,0.1,52.7*
O=[N+]([O-])c1ccccc1/C=N/n1c(-c2cccnc2)n[nH]c1=S,0.6,-3.1,1,1,41.0
Cc1ccc(C(c2nnnn2CCC(C)C)N2CCN(C)CC2)cc1 (stereo unspecified),0.9,1.9,0.9,0.9,13.4
CCn1nc(C)c(NS(=O)(=O)c2ccccc2)c1C,0.9,-4.0,1,1,12.9
CC(C)(C)C1CCC(=NNC(=S)NCc2ccccc2)CC1 (stereo unspecified),1,6.6,2*,1.8,0.9
CC1=NN(c2ccc(Cl)c(C(=O)O)c2)C(=O)/C1=C\c1ccc(-c2ccc(C(=O)O)cc2)o1,0.8,-8.5,1,1.4,17.7
Cc1ccc2nc(SCC(=O)NNC(=O)c3ccccc3)[nH]c2c1,0.8,6.0,0.9,0.8,20.8
O=[N+]([O-])c1ccccc1-c1ccc(C(=S)N2CCCC2)o1,0.5,26.9,0.8,1,52.8*
O=C(Nc1ccccc1)N1CCCc2ccccc21,0.9,10.3,1,1,6.3
O=C(CSc1ccccc1)N(c1ccc(Br)cc1)c1nccs1,0.8,-11.9,1,0.9,15.2
O=C(O)c1cccc(-c2ccc(/C=N/NC(=O)c3cccnc3)o2)c1,0.9,-0.4,1,1.2,6.5
NNc1ccccc1C(F)(F)F,0.9,-6.6,3.1*,2*,6.5
O=C(N/N=C/c1ccc(-c2ccccc2[N+](=O)[O-])o1)c1cccnc1,0.4,-24.9,0.6,0.4,59.4*
CC(/C=N/n1c(-c2cccnc2)n[nH]c1=S)=C\c1ccccc1,0.6,6.8,1,0.9,42.5
CC(C)n1c(O)c(N=NC(=O)C2COc3ccccc3O2)c2ccccc21 (stereo unspecified),0.9,7.8,0.9,0.9,12.3
Cc1ccc(S(=O)(=O)N2CCCC(C(=O)Nc3ccc(C(=O)O)cc3)C2)cc1Cl (stereo unspecified),0.9,-4.3,1,1,6.5
SMILES,Diaph act CS,G6PDH counter,PMI act hi M6P,PMI act,Diaph inh CS
CC(C)(C)c1cc(NC(=O)CSc2nncs2)n(-c2ccccc2)n1,0.9,7.7,1,1,5.6
Cc1c(C(=O)NC(=S)Nc2ccc(N3CCOCC3)cc2)cccc1[N+](=O)[O-],0.8,5.9,1,1,20.0
Oc1c(Cl)cc(Cl)c2c1NCCC2,0.4,-15.5,0.5,0.4,63.7*
Cc1ccc2[nH]c(=O)c(C(c3nnnn3CC3CCCO3)N3CCCc4ccccc43)cc2c1 (stereo unspecified),0.2,14.1,1,0.7,79.8*
CC(C)N1CCc2c(sc(NC(=O)c3cc4cc([N+](=O)[O-])ccc4s3)c2C(N)=O)C1,0.3,-4.4,1.1,1.1,66.9*
CCC(C)NC(=O)NCc1ccccc1F (stereo unspecified),1,9.5,1.1,1.1,0.1
O=C1CCCC2=C1C(c1ccco1)Nc1ccc(C(=O)c3ccccc3)cc1N2 (stereo unspecified),0.3,32.3,1.3,1.2,67.6*
Cc1c(-c2ccc(Br)cc2)[n+](=O)c2c(n1[O-])CCCC2,0.9,3.7,1,0.9,14.7
